Assay results taken from ChEMBL document CHEMBL4251665, “Ca2+-Signal Transduction Inhibitors, Kujiol A and Kujigamberol B, Isolated from Kuji Amber Using a Mutant Yeast” (J Nat Prod, 2018).
Calls of active or inactive are those of the source. The calls are words filed in the database; no cut-off is given here.

Columns and labels:
WI-38 = test: Cytotoxicity against human WI38 cells after 48 hrs by MTT assay; type: cell-based; conditions: WI-38, 48 h
In short: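 WI-38 human diploid lung fibroblasts cultured in DMEM at 5 × 10^3 cells/well, then tested for cytotoxicity.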

Saccharomyces cerevisiae = test: Inhibition of calcium signal transduction pathway in Saccharomyces cerevisiae YNS17 assessed as growth restoration; type: functional, organism-based
In short: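 Mutant S. cerevisiae YNS17 plate assay. Samples dissolved in MeOH and spotted on plates; growth-restored zones scored over 0.5 to 0.13 μg/spot. Positive control: FK506 at 2.5 ng/spot.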

[1] = target: T1, Glycogen synthase kinase-3 beta (Homo sapiens, UniProt P49841); test: Inhibition of human GSK-3beta using peptide substrate
HL-60 = test: Cytotoxicity against human HL60 cells after 48 hrs by MTT assay; type: cell-based; conditions: HL-60, 48 h
In short: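 HL60 cells grown in RPMI 1640 with 10% heat-inactivated FBS and penicillin (50 units/mL)–streptomycin (50 μg/mL). Exposed to samples for 48 h at 37 °C, humidified, 5% CO2. Viability read by MTT assay; IC50 derived.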

Homo sapiens [2] = species on record: Homo sapiens; test: Inhibition of calcineurin (unknown origin) using DLDVPIPGRFDRRVpSVAAE as substrate by malachite green based colorimetric method
Homo sapiens [3] = species on record: Homo sapiens; test: Inhibition of calcineurin (unknown origin) at 200 uM using DLDVPIPGRFDRRVpSVAAE as substrate by malachite green based colorimetric method
[4] = target: T1, Glycogen synthase kinase-3 beta; test: Inhibition of human GSK-3beta at 200 uM using peptide substrate
Target sequence in this assay (P49841 whole entry, looked up): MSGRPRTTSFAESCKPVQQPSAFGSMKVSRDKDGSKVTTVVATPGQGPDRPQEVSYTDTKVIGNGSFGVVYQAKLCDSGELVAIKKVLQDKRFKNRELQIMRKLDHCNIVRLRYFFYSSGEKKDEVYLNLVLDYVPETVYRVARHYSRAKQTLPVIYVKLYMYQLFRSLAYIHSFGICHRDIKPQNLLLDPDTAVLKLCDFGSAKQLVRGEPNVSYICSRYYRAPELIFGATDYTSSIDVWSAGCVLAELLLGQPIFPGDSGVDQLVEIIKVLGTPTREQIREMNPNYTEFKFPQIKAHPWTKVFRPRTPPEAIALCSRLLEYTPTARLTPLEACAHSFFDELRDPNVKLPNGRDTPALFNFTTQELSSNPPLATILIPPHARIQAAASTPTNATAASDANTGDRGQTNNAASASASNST

Row | IC50 [1] [µM] | inhibition [1] | inhibition (Homo sapiens [2]) | inhibition (Homo sapiens [3]) | inhibition [4] | Structure (SMILES) | IC50 (WI-38) [µM] | inhibition (Saccharomyces cerevisiae) | IC50 (HL-60) [µM]
1 | – | – | – | – | – | Cc1ccc2c(c1CCC(C)C)CCC[C@]2(C)CO [KUJIGAMBEROL] | > 50 | – | –
2 | 178 | Dose-dependent effect | Dose-dependent effect | – | – | Cc1ccc2c(c1)CC[C@H]1[C@@](C)(CO)CCC[C@]21C | > 50 | Dose-dependent effect | 7.1
3 | – | – | – | inactive | inactive | Cc1ccc2c(c1CCC(C)(C)O)CCCC2(C)C | > 50 | Dose-dependent effect | 41.7
